These results are taken from the RNAGym collection of RNA variant scans (doi:10.1002/anie.201605470).

The chains are these.
B1: Osa-1-4 twister ribozyme (parent)
chain: CCGCCUAACACUGCCAAUGCCGGUCCCAAGCCCGGAUAAAAGUGGAGGGGGCGG

Variants of B1 are the subject of this data set. The data set can be described thus: self-cleavage, relative activity (ratio to wild type); higher = more cleavage; co-transcriptional. An outline of the steps: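 In vitro transcription at 37 °C for 2 h allowed the twister ribozyme to cleave itself as it was made. Its 54-nucleotide Oryza sativa template had been synthesised with 97 % wild-type base and 1 % of each other base at the 48 positions downstream of the cleavage site. A template-switching oligonucleotide was used for reverse transcription, followed by PCR amplification and deep sequencing. Whether reads carried upstream sequence set the cleavage status, and relative activity is the fraction cleaved normalised to wild type.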
As for CCGCCUAACACCGCCAAUGCCGGUCCCAAGGCCGGAUAAAAGUGGAGGGGGCGG, the self-cleavage stood at 0.06. As for CCGCCUAACACGGCCAAUGCCGGUCCCAAGGCCGGAUAAAAGUGGAGGGGGCGG, the figure is 0.05; as for CCGCCUAACACUGCCAAUGCCGGUCCCAAGUCCGGAUAAAAGUGGAGGGGGCGU, 0.5.

CCGCCUAACACUGCCAAUGCCGGUCCCAAGUCCGGAUAAAAGUGGAGGGGGCGC: the self-cleavage was found to be 0.27. CCGCCUAACACUGCCAAUGCCGGUCCCAAGUCCGGAUAAAAGUGGAGGGGGCGA: the self-cleavage is 0.32. As for CCGCCUAACACUGCCAAUGCCGGUCCCAAGUCCGUAUAAAAGUGGAGGGGGCGG, the figure is 0.85; as for CCGCCUAACACUGCCAAUGCCGGUCCCAAGUCCGAAUAAAAGUGGAGGGGGCGG, 0.87; as for CCGCCUAACACUGCCAAUGCCGGUCCCAAGUCCGCAUAAAAGUGGAGGGGGCGG, 0.14. As for CCGCCUAACACUGCCAAUGCCGGUCCCAAGGCCGGAUAAAAGGGGAGGGGGCGG, the figure is 0.09. As for CCGCCUAACACUGCCAAUGCCGGUCCCAAGGCCGGAUAAAAGAGGAGGGGGCGG, the figure is 0.1; as for CCGCCUAACACUGCCAAUGCCGGUCCCAAGGCCGGAUAAAAGCGGAGGGGGCGG, 0.06; as for CCGCCUAAGACUGCCAAUGCCGGUCCCAAGUCCGGAUAAAAGUGGAGGGGGCGG, 0.16. As for CCGCCUAAAACUGCCAAUGCCGGUCCCAAGUCCGGAUAAAAGUGGAGGGGGCGG, the self-cleavage turned out to be 0.11. As for CCGCCUAAUACUGCCAAUGCCGGUCCCAAGUCCGGAUAAAAGUGGAGGGGGCGG, the figure is 0.32; as for CCGCCUAACACUGCCAAUGCCGGUCCCAAGUCCGGAUAAAAGUGGAGGGGGAGG, 0.57; as for CCGCCUAACACUGCCAAUGCCGGUCCCAAGUCCGGAUAAAAGUGGAGGGGGGGG, 0.75. Under CCGCCUAACACUGCCAAUGCCGGUCCCAAGUCCGGAUAAAAGUGGAGGGGGUGG stands 0.96. Under CCGCCUAACACUGCCAAUGCCGGUCCCAAGUCCGGAUAAAAGUGGAGGGGCCGG stands 0.06; under CCGCCUAACACUGCCAAUGCCGGUCCCAAGUCCGGAUAAAAGUGGAGGGGUCGG, 0.13. With CCGCCUAACACUGCCAAUGCCGGUCCCAAGUCCGGAUAAAAGUGGAGGGGACGG, the self-cleavage stood at 0.29. Under CCGCCUAACACUGCCAAUGCCGGGCCCAAGUCCGGAUAAAAGUGGAGGGGGCGG stands 0.03. Take CCGCCUAACACUGCCAAUGCCGGACCCAAGUCCGGAUAAAAGUGGAGGGGGCGG: the self-cleavage stood at 0.02. Under CCGCCUAACACUGCCAAUGCCGGCCCCAAGUCCGGAUAAAAGUGGAGGGGGCGG stands 0.05; under CCGCCUAACACUGCCAAUGCCGGUCCCAAGCACGGAUAAAAGUGGAGGGGGCGG, 0.15; under CCGCCUAACACUGCCAAUGCCGGUCCCAAGUCCGGAUAAAAGUUGAGGGGGCGG, 0.51.

As for CCGCCUAACACUGCCAAUGCCGGUCCCAAGUCCGGAUAAAAGUCGAGGGGGCGG, the self-cleavage came out at 0.62. As to CCGCCUAACACUGCCAAUGCCGGUCCCAAGUCCGGAUAAAAGUAGAGGGGGCGG, the self-cleavage worked out at 0.29. For CCGCCUAACACCGCCAAUGCCGGUCCCAAGUCCGGAUAAAAGUGGAGGGGGCGG, the self-cleavage worked out at 0.11. In the case of CCGCCUAACACGGCCAAUGCCGGUCCCAAGUCCGGAUAAAAGUGGAGGGGGCGG, the self-cleavage was found to be 0.19. Under CCGCCUAACACAGCCAAUGCCGGUCCCAAGUCCGGAUAAAAGUGGAGGGGGCGG stands 0.28; under CCGCCUAACACUGCCAACGCCGGUCCCAAGGCCGGAUAAAAGUGGAGGGGGCGG, 0.13. Under CCGCCUAACACUGCCAAGGCCGGUCCCAAGGCCGGAUAAAAGUGGAGGGGGCGG stands 0.15.

Consider CCGCCUAACACUGCCAAAGCCGGUCCCAAGGCCGGAUAAAAGUGGAGGGGGCGG, for which the self-cleavage came out at 0.1.

For CCGCCUAACACUGCCAAUUCCGGUCCCAAGUCCGGAUAAAAGUGGAGGGGGCGG, the self-cleavage was 0.05. As for CCGCCUAACACUGCCAAUCCCGGUCCCAAGUCCGGAUAAAAGUGGAGGGGGCGG, the figure is 0.06; as for CCGCCUAACACUGCCAAUACCGGUCCCAAGUCCGGAUAAAAGUGGAGGGGGCGG, 0.14; as for CCGCCUAACACUGCCAAUGCCUGUCCCAAGUCCGGAUAAAAGUGGAGGGGGCGG, 0.3.

As to CCGCCUAACACUGCCAAUGCCCGUCCCAAGUCCGGAUAAAAGUGGAGGGGGCGG, the self-cleavage stood at 0.07.

Consider CCGCCUAACACUGCCAAUGCCAGUCCCAAGUCCGGAUAAAAGUGGAGGGGGCGG, for which the self-cleavage is 0.52. Under CCGCCUAACACUGCCAAUGCCGGUCCCAAGUCCGGACAAAAGUGGAGGGGGCGG stands 0.94; under CCGCCUAACACUGCCAAUGCCGGUCCCAAGUCCGGAAAAAAGUGGAGGGGGCGG, 0.84. Under CCGCCUAACACUGCCAAUGCCGGUCCCAAGUCCGGAGAAAAGUGGAGGGGGCGG stands 1; under CCGCCUAACACUGCCAAUGCCGGUCCCAAGUCCGGAUAAAAGUGGAGGGGGCUG, 0.08; under CCGCCUAACACUGCCAAUGCCGGUCCCAAGUCCGGAUAAAAGUGGAGGGGGCCG, 0.05. Under CCGCCUAACACUGCCAAUGCCGGUCCCAAGUCCGGAUAAAAGUGGAGGGGGCAG stands 0.19; under CCGCCUAACACUGCCAAUGCCGGUCCCAAGGCCGGAAAAAAGUGGAGGGGGCGG, 0.12; under CCGCCUAACACUGCCAAUGCCGGUCCCAAGGCCGGAGAAAAGUGGAGGGGGCGG, 0.14.

Consider CCGCCUAACACUGCCAAUGCCGGUCCCAAGGCCGGACAAAAGUGGAGGGGGCGG, for which the self-cleavage came to 0.09.
